Calls of active or inactive are those of the source. No cut-off for these calls is given here.
How the values were obtained:
[1] = system: Rattus norvegicus; assay: Antidyslipidemic activity in Charles foster rat assessed as increase in triton WR-1339-reduced post heparin lipolytic activity level in plasma at 100 mg/kg, po after 18 hrs by spectrophotometric analysis relative to triton-treated rat; format: functional; parameters: scale not given: the % may be the effect or the level left
Procedure, shortened: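 Triton WR-1339 hyperlipidemia in male Charles Foster rats: 400 mg/kg i.p. plus oral dose in gum acacia vehicle, fasted, 6 rats/group. Plasma taken 18 h later from retro-orbital blood. Post-heparin lipolytic activity measured spectrophotometrically as nmol free fatty acids formed/h/ml plasma. Percent change against triton-only rats; mean ± SD.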

[2] = Antioxidant activity assessed as reduction of microsomal lipid per-oxidation level by measuring formation of malondialdehyde at 200 ug/ml after 90 mins by spectrophotometric analysis relative to control; format: functional; parameters: scale not given: the % may be the effect or the level left
[3] = system: Rattus norvegicus; assay: Antidyslipidemic activity in Charles foster rat assessed as decrease in triton WR-1339-induced triglyceride level in plasma at 100 mg/kg, po after 18 hrs relative to triton-treated rat; format: functional; parameters: scale not given: the % may be the effect or the level left
Procedure, shortened: (§1)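 Male adult Charles Foster rats (200–225 g), six per group. Triton WR-1339 400 mg/kg i.p., with test agent given orally at the same time as a gum acacia suspension in water; food withdrawn. Controls received vehicle. At 18 h, retro-orbital EDTA blood taken and centrifuged 2500 × g for 10 min at 4 °C. Plasma diluted 1:3 in saline; TC, PL and TG read enzymatically on an autoanalyzer. Percent change against triton group.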

[4] = system: Rattus norvegicus; assay: Antidyslipidemic activity in Charles foster rat assessed as decrease in triton WR-1339-induced phospholipid level in plasma at 100 mg/kg, po after 18 hrs relative to triton-treated rat; format: functional; parameters: scale not given: the % may be the effect or the level left; procedure, shortened: as §1
[5] = Antioxidant activity assessed as decrease in superoxide anions level by measuring formation of formazone at 200 ug/ml after 30 mins by spectrophotometric analysis relative to control; format: functional; parameters: scale not given: the % may be the effect or the level left
Procedure, shortened: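 Superoxide made enzymatically with xanthine ([…]), xanthine oxidase (0.04 U) and nitroblue tetrazolium (320 µM) in 100 mM phosphate buffer pH 8.2. Compound at 200 µg/mL, sonicated in buffer. Incubated 37 °C for 30 min, stopped with glacial acetic acid, formazan read spectrophotometrically. Allopurinol as standard.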

[6] = system: Rattus norvegicus; assay: Antidyslipidemic activity in Charles foster rat assessed as decrease in triton WR-1339-induced total cholesterol level in plasma at 100 mg/kg, po after 18 hrs relative to triton-treated rat; format: functional; parameters: scale not given: the % may be the effect or the level left; procedure, shortened: as §1
[7] = Antioxidant activity assessed as decrease in hydroxyl radicals level by measuring formation of malondialdehyde at 200 ug/ml after 90 mins by spectrophotometric analysis relative to control; format: functional; parameters: scale not given: the % may be the effect or the level left
Procedure, shortened: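 Hydroxyl radicals generated without enzyme from deoxyribose 2.8 mM, FeSO4·7H2O 2 mM, sodium ascorbate 2.0 mM and H2O2 2.8 mM in 50 mM KH2PO4 pH 7.4. Compound at 200 µg/mL. Incubated 37 °C for 90 min. Mannitol as standard.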

[8] = system: Rattus norvegicus; assay: Antidyslipidemic activity in Charles foster rat assessed as increase in triton WR-1339-reduced lipoprotein lipase level in liver at 100 mg/kg, po relative to triton-treated rat; format: functional, organism-based; parameters: dose 100 mg/kg
Procedure, shortened: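 Rats given triton WR-1339 (400 mg/kg i.p.) with oral test agent in gum acacia, 6 per group. Liver homogenized 10% w/v in cold 100 mM phosphate buffer pH 7.2 and assayed for total lipoprotein lipase lipolytic activity. Mean ± SD.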

Structure (SMILES) | Activity [1] | Activity [2] | Activity [3] | Activity [4] | Activity [5] | Activity [6] | Activity [7] | Activity [8]
C=C1CC[C@@H]2[C@](C)(CO)[C@H](O)CC[C@@]2(C)[C@@H]1C/C=C1/C(=O)OC[C@H]1OC(C)=O | 7% | 19% | 15% | 13% | 19% | 13% | 17% | 
C=C1CC[C@@H]2[C@]3(C)COC(C)(C)O[C@@H]3CC[C@@]2(C)[C@@H]1C/C=C1/C(=O)OC[C@H]1O | 6% | 17% | 15% | 12% | 15% | 16% | 11% | 
C=C1CC[C@@H]2[C@](C)(COC(C)=O)[C@H](OC(C)=O)CC[C@@]2(C)[C@@H]1C/C=C1/C(=O)OC[C@H]1OC(C)=O | 11% | 11% | 18% | 16% | 12% | 19% | 16% | 
C=C1CC[C@@H]2[C@]3(C)COC(C)(C)O[C@@H]3CC[C@@]2(C)[C@@H]1C/C=C1/C(=O)OC[C@H]1OC(C)=O | 5% | 26% | 13% | 14% | 23% | 16% | 25% | 
C[C@]1(CO)[C@H]2CC[C@@]3(CO3)[C@@H](C/C=C3/C(=O)OC[C@H]3O)[C@]2(C)CC[C@H]1O | 6% | 14% | 14% | 17% | 17% | 15% | 15% | 
C=C1CC[C@@H]2[C@](C)(CO)[C@H](O)CC[C@@]2(C)[C@@H]1CCC1C(=O)OC[C@H]1O (stereo partly specified) | 5% | 10% | 11% | 10% | 14% | 12% | 11% | 
CC1CC[C@@H]2[C@](C)(CO)[C@H](O)CC[C@@]2(C)[C@@H]1CCC1C(=O)OC[C@H]1O (stereo partly specified) | 4% | 14% | 15% | 13% | 13% | 11% | 17% | 
C=C1CC[C@@H]2[C@](C)(CO)[C@H](O)CC[C@@]2(C)[C@@H]1C/C=C1\C=COC1=O | 10% | 13% | 18% | 17% | 16% | 19% | 18% | 
Oc1ncnc2[nH]ncc12 |  |  |  |  | 54% |  |  | 
Cc1ccc(C)c(OCCCC(C)(C)C(=O)O)c1 [GEMFIBROZIL] | 16% |  | 28% | 30% |  | 30% |  | Active
C=C1CC[C@H]2[C@@](C)(CCC(=O)[C@@]2(C)C=O)[C@@H]1C/C=C1/C(=O)OC[C@H]1O | 4% | 14% | 10% | 10% | 16% | 13% | 12% | 
C=C1CC[C@@H]2[C@](C)(CO)[C@H](O)CC[C@@]2(C)[C@@H]1CCC1=CCOC1=O [DEOXYANDROGRAPHOLIDE] | 6% | 13% | 12% | 14% | 11% | 17% | 16% | 
C=C1CC[C@@H]2[C@](C)(COS(=O)(=O)c3c(C)cc(C)cc3C)[C@H](O)CC[C@@]2(C)[C@@H]1C/C=C1/C(=O)OC[C@H]1OC(C)=O | 6% | 26% | 11% | 14% | 31% | 12% | 28% | 
OC[C@@H](O)[C@@H](O)[C@H](O)[C@H](O)CO |  |  |  |  |  |  | 50% | 
CC1CC[C@@H]2[C@](C)(CO)[C@H](O)CC[C@@]2(C)[C@@H]1C/C=C1/C(=O)OC[C@H]1O (stereo partly specified) | 5% | 17% | 15% | 17% | 19% | 14% | 15% | 
C=C1CC[C@@H]2[C@](C)(COS(=O)(=O)c3c(C)cc(C)cc3C)[C@H](O)CC[C@@]2(C)[C@@H]1C/C=C1/C(=O)OC[C@H]1O | 12% | 26% | 20% | 20% | 23% | 22% | 25% | 
CC(C)OC(=O)C(C)(C)Oc1ccc(C(=O)c2ccc(Cl)cc2)cc1 [FENOFIBRATE] | 17% |  | 33% | 33% |  | 32% |  | Active
C=C1CC[C@@H]2[C@](C)(COS(=O)(=O)c3ccc(C)cc3)[C@H](O)CC[C@@]2(C)[C@@H]1C/C=C1/C(=O)OC[C@H]1OC(C)=O | 13% | 29% | 22% | 22% | 27% | 20% | 30% | 
Cc1c(C)c2c(c(C)c1O)CC[C@@](C)(CCC[C@H](C)CCC[C@H](C)CCCC(C)C)O2 |  | 55% |  |  |  |  |  | 
